Bioassay records: PubChem BioAssay, The Scripps Research Institute Molecular Screening Center
Hits are enriched below; roughly 2.8% of the tested compounds scored in any of these assays.
PAFAH2 FP inh: PAFAH2 enzyme inhibitors, primary screen, biochemical, fluorescence polarization, human. recombinant PAFAH2, FP-rhodamine activity probe. inhibition, % at 3.39 µM. actives 0.99% (n = 340,000);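 active = inhibition above the mean over all tested compounds plus 3 SD, cut at about 30% in these data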;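 also: inhibitors block probe labeling of enzyme so polarization drops; 0% = enzyme with DMSO and 100% = wells lacking PAFAH2 protein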
pPAFAH inh: pPAFAH enzyme inhibitors, primary screen, biochemical, fluorescence polarization, human; Platelet-activating factor acetylhydrolase (Homo sapiens), Q13093; recombinant pPAFAH, FP-rhodamine probe fluorescence polarization; inhibition, % at 3.39 µM; actives 1.5% (n = 330,000); AID 463082, 2010;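 active = inhibition above the mean inhibition across the screen plus 3 SD, cut at about 25% in these data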;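 also: inhibitors block binding of the rhodamine activity-based probe so polarization drops; 0% = enzyme with DMSO and 100% = wells lacking pPAFAH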
PAFAH1B2 inh: PAFAH1B2 enzyme inhibitors, primary screen, biochemical, fluorescence polarization, human; recombinant PAFAH1B2, FP-rhodamine activity probe; AID 492953, 2010; inhibition, % at 3.39 µM; actives 1.2% (n = 340,000);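 active = inhibition above the mean of all tested compounds plus 3 SD, cut at about 24% in these data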;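 also: 0% = enzyme with DMSO and 100% = wells lacking PAFAH1B2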
Target sequence (P68402 whole entry, looked up): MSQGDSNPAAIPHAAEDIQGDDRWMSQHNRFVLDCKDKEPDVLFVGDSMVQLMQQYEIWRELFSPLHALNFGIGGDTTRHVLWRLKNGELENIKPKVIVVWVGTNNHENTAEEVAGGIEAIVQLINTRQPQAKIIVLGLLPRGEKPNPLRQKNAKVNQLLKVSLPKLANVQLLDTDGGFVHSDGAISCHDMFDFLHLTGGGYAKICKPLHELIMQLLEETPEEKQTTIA
ABHD4 inh: ABHD4 inhibitors, primary screen, biochemical, fluorescence polarization, mouse | (Lyso)-N-acylphosphatidylethanolamine lipase (Mus musculus), Q8VD66 | purified mABHD4, FP-Rh probe fluorescence polarization | inhibition, % at 8.92 µM | actives 0.54% (n = 370,000);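 active = inhibition exceeding the mean over every tested compound plus 3 SD, cut at about 30% in these data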;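 also: 0% = plate median of compound wells and 100% = S159A mutant with DMSO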
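Doses – 8.92 µM, single dose · Material – wild-type mouse ABHD4 protein · Replication – single well per compound (singlicate) · Measure – percent inhibition of probe binding, normalized to plate controls · Schedule – 45 min compound pre-incubation plus 60 min probe step, 25 °C · Detection – fluorescence polarization with parallel and perpendicular emission, 525/598 nm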
PAFAH1B3 inh: PAFAH1B3 enzyme inhibitors, primary screen, biochemical, fluorescence polarization, human | recombinant PAFAH1B3, FP-rhodamine probe | Platelet-activating factor acetylhydrolase IB subunit alpha1 (Homo sapiens), Q15102 | inhibition, % at 3.39 µM | actives 0.28% (n = 340,000) | AID 492972, 2010;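 active = inhibition above the screen-wide average of all tested compounds plus 3 SD, cut at about 25% in these data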;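 also: 0% = enzyme with DMSO only and 100% = wells lacking PAFAH1B3 protein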
Target sequence (Q15102 whole entry, looked up): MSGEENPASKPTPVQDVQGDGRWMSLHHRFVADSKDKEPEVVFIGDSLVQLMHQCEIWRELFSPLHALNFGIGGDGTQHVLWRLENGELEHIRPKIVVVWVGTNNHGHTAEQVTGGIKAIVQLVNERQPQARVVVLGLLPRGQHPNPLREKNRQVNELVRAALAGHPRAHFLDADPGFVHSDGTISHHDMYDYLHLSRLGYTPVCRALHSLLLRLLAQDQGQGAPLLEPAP
HTRA1 inh: HTRA1 serine protease inhibitors, primary screen, biochemical, fluorescence polarization, HTS. Q92743. recombinant HTRA1, FP-rhodamine activity-based probe. inhibition, % at 5.96 µM. actives 0.5% (n = 340,000). AID 504803, 2011; in the data active = inhibition above about 36%;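 also: 0% = enzyme with DMSO and 100% = wells lacking enzyme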
PAFAH2 FP conf: PAFAH2 enzyme inhibitors, confirmation, biochemical, fluorescence polarization, human | shares compounds with PAFAH2 FP inh | recombinant PAFAH2, FP-rhodamine activity probe | inhibition, % at 3.39 µM | actives 65% (n = 2,300) | AID 493030, 2011;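 active = mean inhibition over three repeats above a set limit taken from the earlier primary screen, cut at about 30% in these data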;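 also: inhibitor blocks binding of rhodamine activity probe so polarization falls; 0% = enzyme with DMSO and 100% = wells lacking PAFAH2 protein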
Starred values were filed as active, the others as inactive.

`COc1cccc(NC(=O)CN(C)C(=O)c2cccc(NS(=O)(=O)c3ccccc3)c2)c1` gave PAFAH2 FP inh 2, pPAFAH inh 20, PAFAH1B2 inh 7, ABHD4 inh 2, PAFAH1B3 inh 10 and HTRA1 inh -1.
`CSCC[C@H](NC(=O)Nc1ccc(Oc2ccccc2)cc1)C(=O)O` gave PAFAH2 FP inh 38*, pPAFAH inh 1, PAFAH1B2 inh 6, ABHD4 inh -10, PAFAH1B3 inh 7, HTRA1 inh 1 and PAFAH2 FP conf 22.
Screening CC(C)C(=O)N(c1ccc2oc(=O)sc2c1)S(=O)(=O)c1cccs1 returned PAFAH2 FP inh 44*, pPAFAH inh 8, PAFAH1B2 inh 1, ABHD4 inh -9, PAFAH1B3 inh 9, HTRA1 inh 19 and PAFAH2 FP conf 42*.
Screening COc1cccc(/C=C/C(=O)OCC(=O)Nc2cccc(S(=O)(=O)N3CCCCC3)c2)c1OC returned PAFAH2 FP inh 39*, pPAFAH inh 4, PAFAH1B2 inh -1, ABHD4 inh -32, PAFAH1B3 inh -1, HTRA1 inh -49 and PAFAH2 FP conf 55*.
COc1ccccc1NS(=O)(=O)c1ccc(N/N=C(\C)C(C)C)c([N+](=O)[O-])c1 was read as PAFAH2 FP inh 4, pPAFAH inh 10, PAFAH1B2 inh 8, ABHD4 inh -12, PAFAH1B3 inh 13 and HTRA1 inh 2.
For CCOC(=O)[C@]12CCCC3=C1N(CCC3)C(=O)[C@@H](CC(=O)NCc1ccc(OC)c(OC)c1)C2 the results were ABHD4 inh -5.
`CN(C)CC(c1ccc(O)cc1)C1(O)CCCCC1` (stereo unspecified) gave ABHD4 inh 2.
For CC(C)c1ccc(NC(=O)COC(=O)CC2CCCC2)cc1 the results were PAFAH2 FP inh 54*, pPAFAH inh 18, PAFAH1B2 inh 4, ABHD4 inh -1, PAFAH1B3 inh 8, HTRA1 inh -11 and PAFAH2 FP conf 27.
NC(Cc1ccc(Oc2ccc(O)cc2)cc1)C(=O)O (stereo unspecified) was read as pPAFAH inh 4.
`CCC(CO)Nc1cccc2c1S(=O)(=O)N(Cc1cn(Cc3cccc(F)c3)nn1)Cc1ccccc1O2` (stereo unspecified) gave ABHD4 inh -5.
Nc1ccc(C(=O)OCC(=O)NC(=O)c2ccccc2)cc1[N+](=O)[O-] was read as PAFAH2 FP inh 38*, pPAFAH inh 6, PAFAH1B2 inh -3, ABHD4 inh 3, PAFAH1B3 inh 5, HTRA1 inh -1 and PAFAH2 FP conf 22.
For c1ccc(-c2nn(Cc3ncco3)c3ccccc23)cc1 the results were ABHD4 inh 6.
Screening CC(C)=CC(=O)OCC(=O)Nc1ccc(Cl)cc1 returned PAFAH2 FP inh 80*, pPAFAH inh 13, PAFAH1B2 inh 3, ABHD4 inh -1, PAFAH1B3 inh 4, HTRA1 inh -5 and PAFAH2 FP conf 78*.
COc1cc(N)c(Cl)cc1C(=O)OCC(=O)N(C)C1CCCCC1 was read as PAFAH2 FP inh 55*, pPAFAH inh 3, PAFAH1B2 inh 7, ABHD4 inh 1, PAFAH1B3 inh 9, HTRA1 inh -4 and PAFAH2 FP conf 30*.
Cc1cc(NC(=O)COC(=O)C2CC2)ccc1Br was read as PAFAH2 FP inh 77*, pPAFAH inh 14, PAFAH1B2 inh -2, ABHD4 inh -3, PAFAH1B3 inh -3, HTRA1 inh 1 and PAFAH2 FP conf 74*.
